MEKK3 PB1 HTS: modulators (inhibitors or enhancers) of MEK5 binding to human MEKK3 PB1 domain. 290,000 compounds, 1.4% hits. bead-based flow cytometry, Alexa488-MEK5 binding to MEKK3; actives lie on both sides; 0 = blocked by unlabeled MEK5, 100 = vehicle. binding response (% of control), % at 10 µM. Q99759. AID 1529;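 active = binding response more than 3 SD above or below the average of its plate-row segment, actives on both sides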;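 note: Alexa488 bead fluorescence after subtracting the streptavidin-only scavenger bead signal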
Target sequence (Q99759 whole entry, looked up, the tested form may be a part): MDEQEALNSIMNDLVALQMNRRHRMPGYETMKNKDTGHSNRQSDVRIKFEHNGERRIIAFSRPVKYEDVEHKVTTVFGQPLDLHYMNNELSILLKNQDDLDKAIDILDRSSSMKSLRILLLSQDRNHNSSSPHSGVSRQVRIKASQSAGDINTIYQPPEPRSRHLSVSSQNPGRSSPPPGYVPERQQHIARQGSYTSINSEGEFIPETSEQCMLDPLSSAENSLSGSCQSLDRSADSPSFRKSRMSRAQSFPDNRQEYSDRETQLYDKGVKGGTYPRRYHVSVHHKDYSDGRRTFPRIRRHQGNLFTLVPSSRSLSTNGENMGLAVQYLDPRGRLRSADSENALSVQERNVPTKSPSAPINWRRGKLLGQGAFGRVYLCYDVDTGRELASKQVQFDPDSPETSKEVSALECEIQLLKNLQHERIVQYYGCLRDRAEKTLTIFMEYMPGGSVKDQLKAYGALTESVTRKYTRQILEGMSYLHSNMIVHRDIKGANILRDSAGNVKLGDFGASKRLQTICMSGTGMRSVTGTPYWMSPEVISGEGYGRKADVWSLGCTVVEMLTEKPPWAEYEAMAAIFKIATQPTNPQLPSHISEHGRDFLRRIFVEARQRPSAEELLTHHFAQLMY
MEKK2 mut-MEK5: signal of MEK5 binding to mutant human MEKK2 PB1 domain; bead flow cytometry, Alexa488-MEK5 binding to MEKK2 mutant; percent response, % at 10 µM; 290,000 compounds, 0.35% hits; in the data active = percent response above about 24%, passing the limit was not always enough
MEKK2wt PB1 HTS: raises or lowers MEK5 binding to wildtype human MEKK2 PB1 domain; 290,000 compounds, 1.1% hits; AID 1531; bead flow cytometry, Alexa488-MEK5 binding to MEKK2 WT; actives lie on both sides; Q9Y2U5; binding response (% of control), % at 10 µM; in the data active = binding response below about 67% or above about 130%
Arrestin-AP2 inh: inhibitors of human beta-arrestin and AP2 interaction; FITC-arrestin peptide / GST-AP2 beads, flow cytometry; AP2 beta2 appendage carries R879A mutation; inhibition, % at 10 µM; 340,000 compounds, 0.31% hits;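 active = inhibition above a set limit, near 3 SD of compounds lacking own fluorescence, cut at about 54% in these data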
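System: GST-AP2 R879A glutathione beads | Also added: FITC-arrestin peptide, 50 nM | Times: 12 min plus 1 h, RT | Signal: Bead flow cytometry, FITC channel | Buffer or medium: PBS with 0.05% Tween 20 and 0.1% BSA | Read-out basis: Percent drop in bead-associated FITC signal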
MEKK2wt confirm: raises or lowers MEK5 binding to wildtype human MEKK2, retest; binding response (% of control), % at 10 µM; bead flow cytometry, Alexa488-MEK5 binding to MEKK2 WT; actives lie on both sides; 5,900 compounds, 2.4% hits; shares compounds with MEKK3 PB1 HTS; AID 1892; in the data active = binding response below about 16% or above about 210%; inactive = in between
MEKK2mut-MEK5: signal of MEK5 binding to mutant human MEKK2, retest; shares compounds with MEKK3 PB1 HTS; bead flow cytometry, Alexa488-MEK5 binding to MEKK2 mutant; percent response, % at 10 µM; 5,900 compounds, 2% hits; AID 1893; in the data active = percent response mostly above about 71%, no sharp cut-off; inactive = mostly below about 38%;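 note: higher means compound restores mutant binding toward wildtype level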
MEKK3-MEK5 inh: confirmation of inhibitors of MEK5 binding to human MEKK3. binding response (% of control), % at 10 µM. AID 1894. 5,900 compounds, 1.8% hits. shares compounds with MEKK3 PB1 HTS. bead flow cytometry, Alexa488-MEK5 binding to MEKK3; stronger effect = lower value;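 active = binding response below 72% of control, or above a set upper limit, though filed actives all read lower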
Each line names hits and unclear results; the compound was inactive in the other large screens (follow-up assays come after a bar, where shown); ! = not confirmed by another sample; [ ] = remark or other dose. Shown are actives, neighbours in structure and some others; about 2.3% of the full set was active somewhere.

O=C(CCCCCN1C(=O)c2cccc3cccc(c23)C1=O)NCc1cccnc1	MEKK3 PB1 HTS 49.0[inhibitor] | MEKK2wt confirm inactive | MEKK2mut-MEK5 inactive | MEKK3-MEK5 inh inactive
Cc1cc(SCC(=O)NCC2CCCO2)nc2ccccc12 (configuration not stated)	none
O=C(N1CCN(c2ccccc2F)CC1)C1(c2cccs2)CCOCC1	MEKK3 PB1 HTS 134 | MEKK2wt confirm inactive | MEKK2mut-MEK5 inactive | MEKK3-MEK5 inh inactive
COc1ccccc1N1CCN(CC(O)COc2cccc3ccccc23)CC1 (configuration not stated)	MEKK3 PB1 HTS 75![inhibitor] | MEKK2wt confirm inactive | MEKK2mut-MEK5 inactive | MEKK3-MEK5 inh inactive
O=C(CCc1ccccc1)NCCSc1ccccc1	none
COc1ccc(-c2cc(C(F)(F)F)n3nc(C(=O)NCc4ccco4)c(Cl)c3n2)cc1	MEKK2wt PB1 HTS 30[inhibitor] | MEKK2wt confirm inactive | MEKK2mut-MEK5 inactive | MEKK3-MEK5 inh inactive
COc1cccc(CN2CCN(Cc3ccc(O)cc3)CC2CCO)c1 (configuration not stated)	MEKK3 PB1 HTS 46[inhibitor] | MEKK2wt confirm inactive | MEKK2mut-MEK5 inactive | MEKK3-MEK5 inh inactive
Cc1ccc([C@H]2C(C(=O)O)=CC[C@@H](c3ccc4c(c3)OCO4)N2S(=O)(=O)c2ccc(C)cc2)cc1	none (no result: MEKK3 PB1 HTS, MEKK2 mut-MEK5, MEKK2wt PB1 HTS)
CC1CCN(CCCNC(=O)c2n[nH]c(=O)c3ccccc23)CC1	none
CCOc1ccc(NC(=O)NCc2ccco2)cc1	none
CC(C)CC(NC(=O)C(COC(C)(C)C)NC(=O)C(Cc1ccc(O)cc1)NC(=O)C(CO)NC(=O)C(Cc1c[nH]c2ccccc12)NC(=O)C(Cc1cnc[nH]1)NC(=O)C1CCC(=O)N1)C(=O)N[C@@H](CCCN=C(N)N)C(=O)N1CCCC1C(=O)NNC(N)=O (some centres not stated)	none (no result: Arrestin-AP2 inh)
COC(=O)c1[nH]c2cccc(OC)c2c1NC(=O)CCN1CCSCC1	none
CCOc1ccc(C(=O)Nc2ccc(N3CCN(C(=O)c4ccco4)CC3)cc2)cc1Br	none (no result: MEKK3 PB1 HTS, MEKK2 mut-MEK5, MEKK2wt PB1 HTS)
CC(C)(C)c1ccc(S(=O)(=O)Nc2noc3ccccc23)cc1	none
Cc1ccc(NC(=O)C2(c3cccs3)CCOCC2)cc1C	MEKK3 PB1 HTS 69.0[inhibitor] | MEKK2wt confirm inactive | MEKK2mut-MEK5 inactive | MEKK3-MEK5 inh inactive
c1cc2c(cc1C1CCCCC1)c1c3n2CCN=C3CCC1	MEKK2wt PB1 HTS 135 | MEKK2wt confirm inactive | MEKK2mut-MEK5 inactive | MEKK3-MEK5 inh inactive
CCOCC(=O)Nc1nc2ccc(OC)cc2s1	MEKK3 PB1 HTS 81.0[inhibitor] | MEKK2wt confirm inactive | MEKK2mut-MEK5 inactive | MEKK3-MEK5 inh inactive
COc1ccc2nc(NC(=O)CNS(=O)(=O)c3cccs3)sc2c1	none
CCOc1cccc(C(=O)Nc2ccc(N3CCCC3)cc2)c1	MEKK2wt PB1 HTS 144 | MEKK2wt confirm inactive | MEKK2mut-MEK5 inactive | MEKK3-MEK5 inh inactive
COC(=O)c1cc(C)sc1NC(=O)C1CC(=O)NN1Cc1ccccc1 (configuration not stated)	MEKK3 PB1 HTS 137 | MEKK2wt confirm inactive | MEKK2mut-MEK5 inactive | MEKK3-MEK5 inh inactive
COc1ccc(N=C2SCC(=O)N2CCc2ccc(OC)c(OC)c2)cc1	none
Fc1ccc(NC(=S)Nc2ccc(Cl)cc2)cc1	MEKK3 PB1 HTS 141 | MEKK2wt confirm inactive | MEKK2mut-MEK5 inactive | MEKK3-MEK5 inh inactive
Cc1coc2c1C(=O)C(=O)c1c-2ccc2c1CCCC2(C)C	none
C/C=C(/C)C(=O)O[C@H]1[C@@H](O)c2c(ccc3ccc(=O)oc23)OC1(C)C	MEKK3 PB1 HTS 123.0 | MEKK2wt confirm inactive | MEKK2mut-MEK5 inactive | MEKK3-MEK5 inh inactive
CCC(C)(C(=O)NC1CCCCC1)N(C(=O)C1CCC(=O)N1)c1ccc(C)cc1 (configuration not stated)	none
Cc1ccc(S(=O)(=O)/N=C/c2ccc(N(C)C)cc2)cc1	none
COC(=O)C1=C(C)NC(=O)NC1c1ccc([N+](=O)[O-])o1 (configuration not stated)	none
COc1ccc(OC)c(/C=N/NC(=O)CCc2ccc(O)c(O)c2)c1	MEKK3 PB1 HTS 136 | MEKK2wt confirm inactive | MEKK2mut-MEK5 inactive | MEKK3-MEK5 inh inactive
O=C(N1CCOCC1)N1CCN(c2ccccn2)CC1	none
CC(C)(C)SCCNC(=O)CN(c1ccc(F)cc1)S(=O)(=O)c1ccccc1	none
O=C(Nc1nnc(-c2ccco2)o1)c1cccc(N2C(=O)CCC2=O)c1	MEKK3 PB1 HTS 129 | MEKK2wt confirm inactive | MEKK2mut-MEK5 inactive | MEKK3-MEK5 inh inactive
Cn1c(SCC(=O)Nc2sccc2C#N)nnc1C1CC1	none (no result: MEKK3 PB1 HTS, MEKK2 mut-MEK5, MEKK2wt PB1 HTS)
O=C(Nc1ccc(OCC(=O)N2CCC(Cc3ccccc3)CC2)cc1)c1ccco1	MEKK3 PB1 HTS 67[inhibitor] | MEKK2wt confirm inactive | MEKK2mut-MEK5 inactive | MEKK3-MEK5 inh inactive
Cc1nc2ccc(NC(=O)c3nn(CC(C)C)c(=O)c4ccccc34)cc2s1	MEKK3 PB1 HTS 148 | MEKK2wt confirm inactive | MEKK2mut-MEK5 inactive | MEKK3-MEK5 inh inactive
Cc1nnc(Sc2cc(C(=O)NCCCN(C)Cc3ccccc3)c3ccccc3n2)s1	MEKK3 PB1 HTS 131 | MEKK2wt confirm inactive | MEKK2mut-MEK5 inactive | MEKK3-MEK5 inh inactive
CC(=O)N(Cc1ccccc1)C1CC(=O)N(Cc2ccccc2)C1=O (configuration not stated)	none (no result: MEKK3 PB1 HTS, MEKK2 mut-MEK5, MEKK2wt PB1 HTS)
COc1cc(/C=C2/SC(=S)N(CC(=O)Nc3nc4ccccc4s3)C2=O)cc(OC)c1OC	MEKK2wt PB1 HTS 71[inhibitor] | MEKK2wt confirm inactive | MEKK2mut-MEK5 inactive | MEKK3-MEK5 inh inactive
COc1ccc(N2CCN(Cc3cc(=O)c(OCC(=O)NC4CCCC4)co3)CC2)cc1	none (no result: MEKK3 PB1 HTS, MEKK2 mut-MEK5, MEKK2wt PB1 HTS)
CC(=O)Nc1ccc(Cc2ccc3[nH]c(=O)cc(C)c3c2)cc1	none (no result: Arrestin-AP2 inh)
O=C(CN1CCCC1)Nc1ccc(Oc2ccc(NC(=O)CN3CCCC3)cc2)cc1	MEKK3 PB1 HTS 1.0[inhibitor], MEKK2wt PB1 HTS 1.0[inhibitor] | MEKK2wt confirm inactive | MEKK2mut-MEK5 inactive | MEKK3-MEK5 inh inactive
CCc1nc2ccc(C(=O)NCCCN3CCN(c4ccccc4F)CC3)cc2nc1CC	MEKK2wt PB1 HTS 137.0 | MEKK2wt confirm inactive | MEKK2mut-MEK5 inactive | MEKK3-MEK5 inh inactive
CC(C)CNC(=O)CSc1nnc2ccccn12	MEKK3 PB1 HTS 53.0[inhibitor] | MEKK2wt confirm inactive | MEKK2mut-MEK5 inactive | MEKK3-MEK5 inh inactive
O=c1cc(C(F)(F)F)nc(-c2cccnc2)[nH]1	none

Screens (PubChem)
